Assay results from ChEMBL document CHEMBL3351863, “Optimization of 2-phenyl-pyrimidine-4-carboxamides towards potent, orally bioavailable and selective P2Y(12) antagonists for inhibition of platelet aggregation” (Bioorg Med Chem Lett, 2014).

Tests used:
[1] = target: Cytochrome P450 2D6 (Homo sapiens, UniProt P10635); test: Inhibition of CYP2D6 in human liver microsomes assessed as reduction in dextromethorphan-O demethylation; assay type: ADME
[2] = Solubility in basic pH; assay type: physicochemical
[3] = target: T1, Cytochrome P450 3A4 (Homo sapiens, UniProt P08684); test: Inhibition of CYP3A4 in human liver microsomes assessed as reduction in midazolam 1'-hydroxylation; assay type: ADME
T1 sequence (P08684 whole entry): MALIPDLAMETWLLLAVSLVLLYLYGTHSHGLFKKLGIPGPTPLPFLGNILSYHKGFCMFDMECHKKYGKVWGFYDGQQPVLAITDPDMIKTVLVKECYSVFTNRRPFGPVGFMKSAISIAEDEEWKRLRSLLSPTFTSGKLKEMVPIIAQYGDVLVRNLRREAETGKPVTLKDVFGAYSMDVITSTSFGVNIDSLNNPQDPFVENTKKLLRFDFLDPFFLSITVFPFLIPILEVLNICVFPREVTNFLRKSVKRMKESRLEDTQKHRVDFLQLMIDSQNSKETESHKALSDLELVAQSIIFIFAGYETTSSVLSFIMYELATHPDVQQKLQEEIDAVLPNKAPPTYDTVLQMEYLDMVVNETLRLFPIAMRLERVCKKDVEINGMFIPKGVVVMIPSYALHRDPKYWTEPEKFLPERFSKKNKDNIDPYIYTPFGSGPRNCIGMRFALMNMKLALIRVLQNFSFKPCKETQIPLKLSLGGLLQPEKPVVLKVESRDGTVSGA

[4] = target: P2Y purinoceptor 12 (Homo sapiens, UniProt Q9H244); test: Displacement of [3H]-2-methyl-thio-adenosine 5'-diphosphate from human recombinant P2Y12 expressed in CHO cell membranes by scintillation counting method
Chain of P2Y purinoceptor 12 (Q9H244 whole entry): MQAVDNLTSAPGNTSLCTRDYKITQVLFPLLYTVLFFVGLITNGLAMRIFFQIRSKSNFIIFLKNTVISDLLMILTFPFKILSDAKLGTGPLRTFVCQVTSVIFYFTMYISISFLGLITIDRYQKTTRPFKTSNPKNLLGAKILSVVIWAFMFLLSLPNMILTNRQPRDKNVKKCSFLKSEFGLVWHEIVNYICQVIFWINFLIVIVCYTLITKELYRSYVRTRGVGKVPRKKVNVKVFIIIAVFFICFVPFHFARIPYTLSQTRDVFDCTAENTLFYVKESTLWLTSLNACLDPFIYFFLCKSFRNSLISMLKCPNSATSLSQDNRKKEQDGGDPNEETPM
Method in brief: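 CHO cells expressing recombinant P2Y₁₂ receptors, incubated with tritium-labeled 2-methyl-thio-adenosine 5'-diphosphate plus test compound; IC₅₀ from displacement curves, each point in triplicate; reference compound run with every compound set, and set re-analyzed if its IC₅₀ fell outside pre-set 95% confidence interval.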

[5] = Half life in Wistar rat at 1 mg/kg, iv or 10 mg/kg, po; assay type: ADME, organism-based; details: in vivo
Method in brief: (§1)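 Rats dosed by iv infusion at 1 mg/kg (n = 2) or orally at 10 mg/kg (n = 3); plasma levels measured, limit of quantification ca. 1 ng/mL.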

[6] = target: T1, Cytochrome P450 3A4; test: Inhibition of CYP3A4 in human liver microsomes assessed as reduction in testosterone 6beta-hydroxylation; assay type: ADME
[7] = test system: Liver microsome; test: Metabolic stability assay in rat liver microsomes assessed as parent drug disappearance at 1 uM after 20 mins by HPLC and mass spectrometry method; assay type: ADME
[8] = Oral bioavailability in Wistar rat at 10 mg/kg; assay type: ADME, organism-based; details: Wistar, in vivo; method in brief: as §1
[9] = test system: Platelet; test: Inhibition of ADP-induced platelet aggregation in human platelet rich plasma by in-vitro light transmission aggregometry assay; assay type: functional
Method in brief: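 Human platelet-rich plasma incubated with compound, aggregation induced by 3 µM ADP and read by light transmission aggregometry; IC₅₀ derived from concentration–response curve.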

[10] = test system: Platelet; test: Inhibition of ADP-induced platelet aggregation in human platelet rich plasma assessed as remaining activity at 500 nM by in-vitro light transmission aggregometry assay; assay type: functional
Method in brief: (§2)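 Light transmission aggregometry in human platelet-rich plasma; compound incubated, aggregation triggered with 3 µM ADP; remaining activity (RA) recorded at a single compound level (1000, 500 or 100 nM).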

[11] = test system: Platelet; test: Inhibition of ADP-induced platelet aggregation in human platelet rich plasma assessed as remaining activity at 100 nM by in-vitro light transmission aggregometry assay; assay type: functional; method in brief: as §2
[12] = Clearance in Wistar rat at 1 mg/kg, iv; assay type: ADME, organism-based; parameters: dose 1 mg/kg, route intravenous; details: in vivo; method in brief: as §1
[13] = Volume of distribution at steady state in Wistar rat at 1 mg/kg, iv or 10 mg/kg, po; assay type: ADME, organism-based; details: in vivo, read-out: Vdss; method in brief: as §1
[14] = Solubility in neutral pH; assay type: physicochemical
[15] = Potency shift, ratio of IC50 for inhibition of ADP-induced platelet aggregation in human platelet rich plasma to IC50 for displacement of [3H]-2-methyl-thio-adenosine 5'-diphosphate from human recombinant P2Y12 expressed in CHO cell membranes
[16] = test system: Liver microsome; test: Metabolic stability assay in human liver microsomes assessed as parent drug disappearance at 1 uM after 20 mins by HPLC and mass spectrometry method; assay type: ADME
[17] = AUC in Wistar rat at 10 mg/kg, po; assay type: ADME, organism-based, Plasma; parameters: dose 10 mg/kg, route oral; details: Wistar, plasma; method in brief: as §1
[18] = Cmax in Wistar rat at 10 mg/kg, po; assay type: ADME, organism-based; parameters: dose 10 mg/kg, route oral; details: Wistar, in vivo; method in brief: as §1
[19] = target: Voltage-gated inwardly rectifying potassium channel KCNH2 (Homo sapiens, UniProt Q12809); test: Inhibition of human ERG expressed in HEK cells by patch-clamp assay; assay type: cell-based; details: hek293
Chain of Voltage-gated inwardly rectifying potassium channel KCNH2 (Q12809 whole entry): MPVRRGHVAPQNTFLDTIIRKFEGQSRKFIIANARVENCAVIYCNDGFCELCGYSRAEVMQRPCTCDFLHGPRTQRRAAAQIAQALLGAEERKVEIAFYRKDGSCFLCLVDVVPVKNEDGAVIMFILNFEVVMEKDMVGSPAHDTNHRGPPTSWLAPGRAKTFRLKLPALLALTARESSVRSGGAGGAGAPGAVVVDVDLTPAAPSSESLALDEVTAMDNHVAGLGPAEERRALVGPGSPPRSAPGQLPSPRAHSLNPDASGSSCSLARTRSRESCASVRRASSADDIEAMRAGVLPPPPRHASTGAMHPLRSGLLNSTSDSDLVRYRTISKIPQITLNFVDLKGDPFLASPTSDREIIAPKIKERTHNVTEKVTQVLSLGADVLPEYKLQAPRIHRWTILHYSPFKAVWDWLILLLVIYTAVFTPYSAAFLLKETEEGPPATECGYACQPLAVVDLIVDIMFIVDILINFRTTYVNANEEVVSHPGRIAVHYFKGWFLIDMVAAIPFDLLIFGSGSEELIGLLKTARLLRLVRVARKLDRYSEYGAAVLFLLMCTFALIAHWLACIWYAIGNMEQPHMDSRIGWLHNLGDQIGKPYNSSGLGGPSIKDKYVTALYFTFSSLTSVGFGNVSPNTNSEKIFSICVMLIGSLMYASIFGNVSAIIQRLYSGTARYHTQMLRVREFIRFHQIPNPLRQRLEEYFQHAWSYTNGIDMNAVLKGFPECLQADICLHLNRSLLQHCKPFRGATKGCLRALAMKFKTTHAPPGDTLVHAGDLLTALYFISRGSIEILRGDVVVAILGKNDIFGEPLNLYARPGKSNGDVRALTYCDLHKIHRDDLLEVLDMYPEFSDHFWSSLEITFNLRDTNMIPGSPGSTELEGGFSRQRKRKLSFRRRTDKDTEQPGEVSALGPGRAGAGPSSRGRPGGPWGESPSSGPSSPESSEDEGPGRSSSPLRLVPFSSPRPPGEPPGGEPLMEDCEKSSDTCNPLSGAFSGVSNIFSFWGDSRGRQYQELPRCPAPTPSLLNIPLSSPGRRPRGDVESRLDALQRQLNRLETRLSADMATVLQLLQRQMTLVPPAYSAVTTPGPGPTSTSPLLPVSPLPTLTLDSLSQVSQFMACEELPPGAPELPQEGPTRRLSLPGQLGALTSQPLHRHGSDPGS

[20] = target: Cytochrome P450 2C9 (Homo sapiens, UniProt P11712); test: Inhibition of CYP2C9 in human liver microsomes assessed as reduction in diclofenac 4'-hydroxylation; assay type: ADME
Chain of Cytochrome P450 2C9 (P11712 whole entry): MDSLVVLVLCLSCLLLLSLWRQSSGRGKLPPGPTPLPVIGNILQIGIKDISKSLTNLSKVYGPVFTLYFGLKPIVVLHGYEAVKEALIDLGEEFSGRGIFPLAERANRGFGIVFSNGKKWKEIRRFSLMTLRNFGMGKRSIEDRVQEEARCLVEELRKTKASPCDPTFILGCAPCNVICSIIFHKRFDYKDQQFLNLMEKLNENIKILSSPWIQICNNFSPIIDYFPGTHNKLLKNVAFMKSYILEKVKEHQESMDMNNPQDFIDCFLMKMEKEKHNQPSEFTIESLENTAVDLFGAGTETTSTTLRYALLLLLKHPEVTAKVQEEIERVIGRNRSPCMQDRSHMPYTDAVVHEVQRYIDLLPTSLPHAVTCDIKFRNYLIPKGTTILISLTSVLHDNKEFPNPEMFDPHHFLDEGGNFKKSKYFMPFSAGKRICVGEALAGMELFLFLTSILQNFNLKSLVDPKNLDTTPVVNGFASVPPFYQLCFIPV

[21] = Lipophilicity, logD of the compound; assay type: physicochemical; details: octanol/water

Chain of Cytochrome P450 2D6 (P10635 whole entry): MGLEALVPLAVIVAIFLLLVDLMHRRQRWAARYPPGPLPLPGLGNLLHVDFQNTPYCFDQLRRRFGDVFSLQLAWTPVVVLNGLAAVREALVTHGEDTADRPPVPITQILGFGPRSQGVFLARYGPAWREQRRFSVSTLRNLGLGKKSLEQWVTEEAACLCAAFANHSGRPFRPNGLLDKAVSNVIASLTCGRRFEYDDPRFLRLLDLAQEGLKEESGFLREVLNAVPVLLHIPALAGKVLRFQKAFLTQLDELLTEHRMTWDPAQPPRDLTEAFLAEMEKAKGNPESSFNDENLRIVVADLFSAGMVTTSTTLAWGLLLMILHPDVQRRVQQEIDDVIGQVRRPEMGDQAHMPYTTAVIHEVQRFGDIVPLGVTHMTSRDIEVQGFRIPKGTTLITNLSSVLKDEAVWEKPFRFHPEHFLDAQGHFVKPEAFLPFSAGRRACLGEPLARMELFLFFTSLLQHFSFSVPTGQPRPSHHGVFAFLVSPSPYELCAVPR

| Compound | IC50 [4] | half-life [5] | bioavailability [8] | clearance [12] | Vd [13] | Ratio IC50 [15] | AUC [17] | Cmax [18] | other results |
| --- | --- | --- | --- | --- | --- | --- | --- | --- | --- |
| CCOC(=O)N1CCN(C(=O)[C@H](CCC(=O)O)NC(=O)c2cc(N3CC[C@H](OC)C3)nc(-c3ccccc3)n2)CC1 | 16 nM | 0.63 h | 8% | 36 mL/min/kg | 1.8 L/kg | 2 | 0.638 µM·h | 0.683 µM | inhibition (INH) [1]: Not Active; solubility [2]: soluble; inhibition (INH) [3]: Not Active; inhibition (INH) [6]: Not Active; Stability [7]: Stable; IC50 ([9]; Homo sapiens, Platelet, Plasma): 32 nM; Activity [10]: <30%; Activity [11]: <70%; solubility [14]: soluble; Stability [16]: Stable; inhibition (INH) [19]: Not Active; inhibition (INH) [20]: Not Active |
| CCCCOC(=O)N1CCN(C(=O)[C@H](CCC(=O)O)NC(=O)c2cc([C@H]3C[C@@H]3COC)nc(-c3ccccc3)n2)CC1 | 4.8 nM | 2 h | 33% | 17 mL/min/kg | 0.4 L/kg | 6.4 | 6 µM·h | 7.62 µM | IC50 ([9]; platelet): 31 nM; logD [21]: 1.9 |
